Measurements from different studies.
Lines come from different studies, so protocols differ.
Target: Casein kinase I isoform gamma-3 (CSNK1G3, Homo sapiens, UniProt Q9Y6M4)
Tested at: 1 µM

Structure (SMILES) | test | remaining binding
O=C1NC(c2ccccn2)Sc2ccccc21 (centres unmarked) | cell-free assay, competition with immobilised ligand | 100%
O=C(NCCCN1CCOCC1)c1ccc(Nc2nccc(-c3cc4ccccc4s3)n2)cc1 | binding, competition with immobilised ligand | 88%
CCN1CCN(Cc2ccc(C(=O)Nc3ccc(C)c(Oc4ccc5c(c4)CC(=O)N5)c3)cc2C(F)(F)F)CC1 | binding, competition with immobilised ligand | 100%
CCOCCn1cc(C(=O)Nc2ccc(-n3nc(-c4cccnc4)cc3C(F)(F)F)cn2)ccc1=O | cell-free assay, competition with immobilised ligand | 100%
c1cnn2ncc(-c3ccnc(N4CCC45COC5)n3)c2c1 | binding | 100%
O=C(NCC1CCOCC1)c1n[nH]cc1NC(=O)c1c(F)cccc1F | binding, competition with immobilised ligand | 78%
CC1CCCN1c1nccc(-c2cnn3ncccc23)n1 (centres unmarked) | binding | 100%
COc1cnc(Nc2cccc(S(N)(=O)=O)c2)nc1N1CCN(c2ccccc2)C(=O)C1 | binding, competition with immobilised ligand | 87%
C[C@@H]1CCN(c2nccc(-c3cnn4ncccc34)n2)C1 | binding | 65%
CN(C)CC#Cc1ccc(OCCCc2sc(N3CCc4cccc(C(=O)Nc5nc6ccccc6s5)c4C3)nc2C(=O)O)c(F)c1 | cell-free assay, competition with immobilised ligand | 100%
CN(C)c1nccc(-c2cnn3ncccc23)n1 | binding | 82%
CNCc1ccccc1-c1csc([C@H](C)Nc2nc(C)nc3cc(OC)c(OC)cc23)c1 | cell-free assay, competition with immobilised ligand | 93%
Nc1ncc2c(n1)-c1c([nH]c3ccc(C#CC4CC4)cc13)CCCC2 | binding, competition with immobilised ligand | 93%
CC(=O)N1CCC(c2ccc(C(=O)NC3=NCCN3)cc2C(F)(F)F)CC1 | cell-free assay, competition with immobilised ligand | 100%
N[C@@H]1CCN(c2nccc(-c3cnn4ncccc34)n2)C1 | binding | 100%
CNC(=O)[C@@H]1CC[C@@H](n2c(-c3ccc4cnccc4c3)nc3ccc(C(=O)NCc4cccc(C(N)=O)c4)cc32)C1 | binding, competition with immobilised ligand | 100%
O=C(c1ccc(Nc2nccc(-c3cc4ccccc4s3)n2)cc1)N1CCC(N2CCCC2)CC1 | binding, competition with immobilised ligand | 100%
CN(CCCC(F)(F)F)c1nccc(-c2cnn3ncccc23)n1 | binding | 100%
Cc1c(C(=O)O)cc(-c2ccc(C3CCNCC3)cc2)c2ccc(-c3ccc(C(F)(F)F)cc3)cc12 | cell-free assay, competition with immobilised ligand | 100%
O=C(c1ccc(Nc2ncc(Cl)c(-c3ccc(Cl)s3)n2)cc1)N1CCC(N2CCCC2)CC1 | binding, competition with immobilised ligand | 100%
